ChEMBL document CHEMBL2057135, “Synthesis, antitubercular and antimicrobial evaluation of 3-(4-chlorophenyl)-4-substituted pyrazole derivatives” (2012)
≈ marks a conversion by molar mass, not a printed value.

Key:
Assay type in all cases: functional
[1] = system: Cryptococcus neoformans; experiment: Antifungal activity against Cryptococcus neoformans KCCM 50564 after 1 day; details: KCCM 50564, 24 h
[2] = system: Escherichia coli; experiment: Antibacterial activity against Escherichia coli ATCC 25922
[3] = system: Pichia kudriavzevii; experiment: Antifungal activity against Candida krusei KCCM 11655 after 1 day; details: KCCM 11655, 24 h
[4] = system: Aspergillus niger; experiment: Antifungal activity against Aspergillus niger KCTC 1231 after 2 days; details: KCTC 1231, 48 h
[5] = system: Mycobacterium tuberculosis; experiment: Antitubercular activity against Mycobacterium tuberculosis H37Rv ATCC 27294 after 7 days by BACTEC method; details: H37Rv ATCC 27294, 168 h
In short: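 Screened in vitro against M. tuberculosis H37Rv in a modified BACTEC 460 radiometric system. Test compound stocks were made at 1 mg/ml in DMSO and filter-sterilised through 0.22 µm PTFE filters. MIC was read, with rifampin as the reference agent.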

[6] = system: Aspergillus flavus; experiment: Antifungal activity against Aspergillus flavus KCCM 11899 after 2 days; details: KCCM 11899, 48 h
[7] = system: Staphylococcus aureus; experiment: Antibacterial activity against Staphylococcus aureus ATCC 29213

Structure (SMILES) | MIC [1] [µg/mL] | MIC [2] [µg/mL] | MIC [3] [µg/mL] | MIC [4] [µg/mL] | MIC [5] [µg/mL] | MIC [6] [µg/mL] | MIC [7] [µg/mL]
O=C(NN1C(=O)CSC1c1ccccc1[N+](=O)[O-])c1cc(-c2ccc(Cl)cc2)n[nH]1 (racemic) | 3.2 (≈ 7.21 µM) | 0.1 (≈ 0.225 µM) | 25 (≈ 56.3 µM) | 50 (≈ 113 µM) | 4 (≈ 9.01 µM) | 50 (≈ 113 µM) | 2 (≈ 4.51 µM)
O=C(N/N=C/c1ccccc1)c1cc(-c2ccc(Cl)cc2)n[nH]1 | 1.6 (≈ 4.93 µM) | 1 (≈ 3.08 µM) | 12.5 (≈ 38.5 µM) | 50 (≈ 154 µM) | > 5 | 3.2 (≈ 9.85 µM) | 4 (≈ 12.3 µM)
O=C(NN1C(=O)CSC1c1ccccc1)c1cc(-c2ccc(Cl)cc2)n[nH]1 (racemic) | 12.5 (≈ 31.3 µM) | 0.28 (≈ 0.702 µM) | 50 (≈ 125 µM) | 25 (≈ 62.7 µM) | 3.15 (≈ 7.9 µM) | 12.5 (≈ 31.3 µM) | 0.91 (≈ 2.28 µM)
COc1ccc(C2SCC(=O)N2NC(=O)c2cc(-c3ccc(Cl)cc3)n[nH]2)cc1 (racemic) | 12.5 (≈ 29.1 µM) | 0.04 (≈ 0.0933 µM) | 50 (≈ 117 µM) | 3.2 (≈ 7.46 µM) | 0.65 (≈ 1.52 µM) | 25 (≈ 58.3 µM) | 0.5 (≈ 1.17 µM)
O=C(N/N=C/c1cccc([N+](=O)[O-])c1)c1cc(-c2ccc(Cl)cc2)n[nH]1 | 1.6 (≈ 4.33 µM) | 0.13 (≈ 0.352 µM) | 25 (≈ 67.6 µM) | 25 (≈ 67.6 µM) | > 5 | 12.5 (≈ 33.8 µM) | 1.5 (≈ 4.06 µM)
O=C(NN1C(=O)CSC1c1cccc([N+](=O)[O-])c1)c1cc(-c2ccc(Cl)cc2)n[nH]1 (racemic) | 100 (≈ 225 µM) | 0.6 (≈ 1.35 µM) | 50 (≈ 113 µM) | 25 (≈ 56.3 µM) | 2 (≈ 4.51 µM) | 100 (≈ 225 µM) | 8 (≈ 18 µM)
O=C(NN1C(=O)[C@H](Cl)[C@H]1c1ccc(Cl)cc1)c1cc(-c2ccc(Cl)cc2)n[nH]1 (racemic) | 1.6 (≈ 3.67 µM) | 0.01 (≈ 0.023 µM) | 6.3 (≈ 14.5 µM) | 6.3 (≈ 14.5 µM) | 1 (≈ 2.3 µM) | 12.5 (≈ 28.7 µM) | 0.28 (≈ 0.643 µM)
O=C(NN1C(=O)CSC1c1ccc(Cl)cc1)c1cc(-c2ccc(Cl)cc2)n[nH]1 (racemic) | 12.5 (≈ 28.8 µM) | 0.022 (≈ 0.0508 µM) | 25 (≈ 57.7 µM) | 12.5 (≈ 28.8 µM) | 1.15 (≈ 2.65 µM) | 6.3 (≈ 14.5 µM) | 0.048 (≈ 0.111 µM)
O=C(NN1C(=O)[C@H](Cl)[C@H]1c1ccccc1O)c1cc(-c2ccc(Cl)cc2)n[nH]1 (racemic) | 1.6 (≈ 3.83 µM) | 0.019 (≈ 0.0455 µM) | 6.3 (≈ 15.1 µM) | 12.5 (≈ 30 µM) | 0.35 (≈ 0.839 µM) | 12.5 (≈ 30 µM) | 0.125 (≈ 0.3 µM)
O=C(N/N=C/c1ccc(O)cc1)c1cc(-c2ccc(Cl)cc2)n[nH]1 | 50 (≈ 147 µM) | 0.012 (≈ 0.0352 µM) | 100 (≈ 293 µM) | 12.5 (≈ 36.7 µM) | 1.1 (≈ 3.23 µM) | 50 (≈ 147 µM) | 0.35 (≈ 1.03 µM)
O=C(N/N=C/c1ccc(Cl)cc1)c1cc(-c2ccc(Cl)cc2)n[nH]1 | 1.6 (≈ 4.45 µM) | 0.012 (≈ 0.0334 µM) | 12.5 (≈ 34.8 µM) | 12.5 (≈ 34.8 µM) | 1.1 (≈ 3.06 µM) | 25 (≈ 69.6 µM) | 0.12 (≈ 0.334 µM)
O=C(NN1C(=O)[C@H](Cl)[C@H]1c1ccccc1[N+](=O)[O-])c1cc(-c2ccc(Cl)cc2)n[nH]1 (racemic) | 50 (≈ 112 µM) | 0.5 (≈ 1.12 µM) | 12.5 (≈ 28 µM) | 100 (≈ 224 µM) | 1.9 (≈ 4.26 µM) | 50 (≈ 112 µM) | 6 (≈ 13.4 µM)
O=C(NN1C(=O)CSC1c1ccccc1O)c1cc(-c2ccc(Cl)cc2)n[nH]1 (racemic) | 6.3 (≈ 15.2 µM) | 0.028 (≈ 0.0675 µM) | 12.5 (≈ 30.1 µM) | 6.3 (≈ 15.2 µM) | 0.5 (≈ 1.21 µM) | 12.5 (≈ 30.1 µM) | 0.06 (≈ 0.145 µM)
COc1cc(C2SCC(=O)N2NC(=O)c2cc(-c3ccc(Cl)cc3)n[nH]2)ccc1O (racemic) | 1.6 (≈ 3.6 µM) | 0.05 (≈ 0.112 µM) | 12.5 (≈ 28.1 µM) | 1.6 (≈ 3.6 µM) | 0.65 (≈ 1.46 µM) | 12.5 (≈ 28.1 µM) | 0.15 (≈ 0.337 µM)
CO[C@H]1/C=C/O[C@@]2(C)Oc3c(C)c(O)c4c(O)c(c(/C=N/N5CCN(C)CC5)c(O)c4c3C2=O)NC(=O)/C(C)=C\C=C\[C@H](C)[C@H](O)[C@@H](C)[C@@H](O)[C@@H](C)[C@H](OC(C)=O)[C@@H]1C [RIFAMPIN] |  |  |  |  | 0.125 (≈ 0.152 µM) |  | 
O=C(NN1C(=O)[C@H](Cl)[C@H]1c1ccc(O)cc1)c1cc(-c2ccc(Cl)cc2)n[nH]1 (racemic) | 3.2 (≈ 7.67 µM) | 0.01 (≈ 0.024 µM) | 25 (≈ 59.9 µM) | 1.6 (≈ 3.83 µM) | 0.6 (≈ 1.44 µM) | 12.5 (≈ 30 µM) | 0.04 (≈ 0.0959 µM)
O=C(N/N=C/c1ccccc1O)c1cc(-c2ccc(Cl)cc2)n[nH]1 | 25 (≈ 73.4 µM) | 0.015 (≈ 0.044 µM) | 50 (≈ 147 µM) | 100 (≈ 293 µM) | 1.1 (≈ 3.23 µM) | 6.3 (≈ 18.5 µM) | 0.4 (≈ 1.17 µM)
O=C(N/N=C/c1ccccc1Cl)c1cc(-c2ccc(Cl)cc2)n[nH]1 | 3.2 (≈ 8.91 µM) | 0.014 (≈ 0.039 µM) | 12.5 (≈ 34.8 µM) | 12.5 (≈ 34.8 µM) | 0.36 (≈ 1 µM) | 25 (≈ 69.6 µM) | 0.21 (≈ 0.585 µM)

Structure (SMILES) | MIC [1] [µg/mL] | MIC [2] [µg/mL] | MIC [3] [µg/mL] | MIC [4] [µg/mL] | MIC [5] [µg/mL] | MIC [6] [µg/mL] | MIC [7] [µg/mL]
O=C(NN1C(=O)[C@H](Cl)[C@H]1c1ccccc1Cl)c1cc(-c2ccc(Cl)cc2)n[nH]1 (racemic) | 6.3 (≈ 14.5 µM) | 0.031 (≈ 0.0712 µM) | 1.6 (≈ 3.67 µM) | 12.5 (≈ 28.7 µM) | 0.55 (≈ 1.26 µM) | 12.5 (≈ 28.7 µM) | 0.034 (≈ 0.078 µM)
OC(Cn1cncn1)(Cn1cncn1)c1ccc(F)cc1F [FLUCONAZOLE] | 6.3 (≈ 20.6 µM) |  | 25 (≈ 81.6 µM) | 6.3 (≈ 20.6 µM) |  | 25 (≈ 81.6 µM) | 
COc1cc(/C=N/NC(=O)c2cc(-c3ccc(Cl)cc3)n[nH]2)ccc1O | 1.6 (≈ 4.32 µM) | 0.017 (≈ 0.0458 µM) | 12.5 (≈ 33.7 µM) | 25 (≈ 67.4 µM) | 0.55 (≈ 1.48 µM) | 12.5 (≈ 33.7 µM) | 0.12 (≈ 0.324 µM)
O=C(NN1C(=O)CSC1c1ccccc1Cl)c1cc(-c2ccc(Cl)cc2)n[nH]1 (racemic) | 1.6 (≈ 3.69 µM) | 0.048 (≈ 0.111 µM) | 12.5 (≈ 28.8 µM) | 25 (≈ 57.7 µM) | 0.5 (≈ 1.15 µM) | 50 (≈ 115 µM) | 0.02 (≈ 0.0462 µM)
COc1ccc([C@@H]2[C@@H](Cl)C(=O)N2NC(=O)c2cc(-c3ccc(Cl)cc3)n[nH]2)cc1OC (racemic) | 3.2 (≈ 6.94 µM) | 0.5 (≈ 1.08 µM) | 12.5 (≈ 27.1 µM) | 12.5 (≈ 27.1 µM) | 1.15 (≈ 2.49 µM) | 6.3 (≈ 13.7 µM) | 0.05 (≈ 0.108 µM)
O=C(NN1C(=O)[C@H](Cl)[C@H]1c1cccc([N+](=O)[O-])c1)c1cc(-c2ccc(Cl)cc2)n[nH]1 (racemic) | 50 (≈ 112 µM) | 0.33 (≈ 0.739 µM) | 100 (≈ 224 µM) | 12.5 (≈ 28 µM) | 1.99 (≈ 4.46 µM) | 50 (≈ 112 µM) | 1.2 (≈ 2.69 µM)
COc1ccc(/C=N/NC(=O)c2cc(-c3ccc(Cl)cc3)n[nH]2)cc1OC | 12.5 (≈ 32.5 µM) | 4 (≈ 10.4 µM) | 50 (≈ 130 µM) | 25 (≈ 65 µM) | 0.37 (≈ 0.961 µM) | 12.5 (≈ 32.5 µM) | 0.25 (≈ 0.65 µM)
COc1ccc(/C=N/NC(=O)c2cc(-c3ccc(Cl)cc3)n[nH]2)cc1 | 50 (≈ 141 µM) | 0.01 (≈ 0.0282 µM) | 100 (≈ 282 µM) | 12.5 (≈ 35.2 µM) | 0.85 (≈ 2.4 µM) | 100 (≈ 282 µM) | 0.18 (≈ 0.507 µM)
COc1cc([C@@H]2[C@@H](Cl)C(=O)N2NC(=O)c2cc(-c3ccc(Cl)cc3)n[nH]2)ccc1O (racemic) | 12.5 (≈ 27.9 µM) | 0.025 (≈ 0.0559 µM) | 1.6 (≈ 3.58 µM) | 3.2 (≈ 7.15 µM) | 0.6 (≈ 1.34 µM) | 25 (≈ 55.9 µM) | 0.125 (≈ 0.279 µM)
Nc1nc(=O)[nH]cc1F [FLUCYTOSINE] | 6.3 (≈ 48.8 µM) |  | 6.3 (≈ 48.8 µM) | 6.3 (≈ 48.8 µM) |  | 25 (≈ 194 µM) | 
O=C(O)c1cn(C2CC2)c2cc(N3CCNCC3)c(F)cc2c1=O [CIPROFLOXACIN] |  |  |  |  |  |  | 0.25 (≈ 0.754 µM)
O=C(N/N=C/c1ccccc1[N+](=O)[O-])c1cc(-c2ccc(Cl)cc2)n[nH]1 | 1.6 (≈ 4.33 µM) | 8 (≈ 21.6 µM) | 100 (≈ 270 µM) | 3.2 (≈ 8.65 µM) | > 5 | 25 (≈ 67.6 µM) | 8 (≈ 21.6 µM)
O=C(NN1C(=O)[C@H](Cl)[C@H]1c1ccccc1)c1cc(-c2ccc(Cl)cc2)n[nH]1 (racemic) | 50 (≈ 125 µM) | 0.48 (≈ 1.2 µM) | 100 (≈ 249 µM) | 25 (≈ 62.3 µM) | 1.25 (≈ 3.12 µM) | 100 (≈ 249 µM) | 0.51 (≈ 1.27 µM)
COc1c(N2C[C@@H]3CCCN[C@@H]3C2)c(F)cc2c(=O)c(C(=O)O)cn(C3CC3)c12 [MOXIFLOXACIN] |  | 0.015 (≈ 0.0374 µM) |  |  |  |  | 0.06 (≈ 0.149 µM)
COc1ccc(C2SCC(=O)N2NC(=O)c2cc(-c3ccc(Cl)cc3)n[nH]2)cc1OC (racemic) | 50 (≈ 109 µM) | 0.2 (≈ 0.436 µM) | 12.5 (≈ 27.2 µM) | 6.3 (≈ 13.7 µM) | 1.2 (≈ 2.61 µM) | 12.5 (≈ 27.2 µM) | 0.06 (≈ 0.131 µM)
COc1ccc([C@@H]2[C@@H](Cl)C(=O)N2NC(=O)c2cc(-c3ccc(Cl)cc3)n[nH]2)cc1 (racemic) | 1.6 (≈ 3.71 µM) | 0.06 (≈ 0.139 µM) | 12.5 (≈ 29 µM) | 3.2 (≈ 7.42 µM) | 1.2 (≈ 2.78 µM) | 12.5 (≈ 29 µM) | 0.0025 (≈ 0.0058 µM)
O=C(NN1C(=O)CSC1c1ccc(O)cc1)c1cc(-c2ccc(Cl)cc2)n[nH]1 (single isomer, unassigned; (+)) | 1.6 (≈ 3.86 µM) | 0.017 (≈ 0.041 µM) | 50 (≈ 121 µM) | 1.6 (≈ 3.86 µM) | 0.39 (≈ 0.94 µM) | 12.5 (≈ 30.1 µM) | 0.125 (≈ 0.301 µM)
